High-throughput results deposited in PubChem BioAssay by several laboratories.
aDG glyco up: increases alpha dystroglycan glycosylation; Pro5-aDG cells, alpha-DG glycosylation AlphaScreen (IIH6); 0% Pro5, 100% B10-LARGE cell signal; activation, % at 10 µM; actives 0.22% (n = 360,000); AID 624168;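 active = activation of at least 8% versus controls, or a plate z-score of at least 8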;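 note: Pro5 are CHO cells carrying HIG-tagged alpha-DG that lacks glycosylation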
T cell modulator: T cell immune modulation candidate; 2C CD8+ T cell-vesicle binding, flow cytometry; hits give low values; actives 0.068% (n = 330,000); response (vesicle binding), % at 7 µM;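 active = response, share of CD8 T cells binding vesicles, and their 90th percentile fluorescence all below set limits, cut at about 80% in these data, passing the limit was not always enough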;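 note: values below 100% mean blocked vesicle binding to the CD8+ T cells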
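Material: 2C TCR transgenic mouse naive CD8+ T cells, MACS-purified. Also added: QL9-charged Drosophila Ld/ICAM-1/B7-1 vesicles. Timing: binding 1.5 h at 37 °C. Measured by: high-throughput flow cytometry with anti-B7-1 and anti-CD8 staining. Read-out: percent CD8+ FL2 mean versus row control. Controls: Unloaded micro-vesicles (low), QL9 vesicles with 0.7% DMSO (high).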
PolyA inhibitor: blocks polyadenylation in yeast reporter cells. activity score, % at 12 µM. S. cerevisiae SKY197-pL101 polyadenylation reporter, beta-gal luminescence; efflux-impaired pdr1/pdr3 knockout yeast; score 100 = 6 SD above DMSO. actives 0.02% (n = 300,000);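 active = lowest replicate activity score at least 50, where 100 means six control SD above control mean; inconclusive = lowest score under 50 but half or more replicates reach 50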;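 note: yeast exposed to compound for 9 h at 30 °C; higher score means more reporter readthrough which indicates perturbed polyadenylation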
Rce1 inh: yeast Ras-converting enzyme inhibition; AID 2563; yeast membranes, quenched prenylated peptide cleavage fluorescence; actives 0.27% (n = 290,000); calls only;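 active = fall in fluorescence gain of 50% or more versus controls, with final raw signal at or below 3038400; inconclusive = same 50% fall but final raw signal above 3038400; inactive = fall in fluorescence gain under 50%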;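 note: plate controls were neutral control wells for no effect and wells lacking membranes for full effect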
Target sequence (Q03530 whole entry, looked up): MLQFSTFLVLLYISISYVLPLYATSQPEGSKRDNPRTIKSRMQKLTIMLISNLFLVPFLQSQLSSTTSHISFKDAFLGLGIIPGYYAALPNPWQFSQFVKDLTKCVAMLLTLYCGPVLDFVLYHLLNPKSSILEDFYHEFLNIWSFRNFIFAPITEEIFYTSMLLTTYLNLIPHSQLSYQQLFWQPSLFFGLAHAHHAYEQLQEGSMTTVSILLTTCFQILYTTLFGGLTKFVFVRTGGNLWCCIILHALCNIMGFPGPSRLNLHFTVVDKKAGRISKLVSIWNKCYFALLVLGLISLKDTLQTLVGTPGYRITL
An asterisk follows results filed as active; i = inactive; ? = inconclusive; . = not tested or not shown; + = active, no number. This is a sample that favours compounds with a hit; in the whole collection about 0.51% have one here.

SMILES | aDG glyco up | T cell modulator | PolyA inhibitor | Rce1 inh
O=S(=O)(c1ccccc1)c1nc(-c2ccco2)oc1N1CCCCC1 | 0 | 204 | -3 | +
CCc1ccc(C(C)NC(=O)Cc2ccc(F)cc2)cc1 (centres undefined) | 0 | 210 | -10 | i
CN(C(=O)COC(=O)C1CCN(S(=O)(=O)c2cccs2)CC1)c1ccccc1 | 0 | 243 | -4 | i
CC(=O)N1CCCC(C)(C(=O)Nc2ccc3oc(C)nc3c2)C1 (centres undefined) | 0 | . | . | .
O=C(O)c1cccc(S(=O)(=O)N(Cc2ccccc2)c2cccc(C(F)(F)F)c2)c1 | 0 | 25 | -9 | i
N=c1c2c(ncn1Cc1ccco1)Oc1ccc3ccccc3c1C2c1ccccc1 (centres undefined) | 1 | 241 | -7 | +
COc1cccc(-c2c(C(=O)N/N=C/c3sccc3C)nnn2-c2nonc2N)c1 | 0 | 464 | -8 | +
CNC(=O)c1c(NC(=O)c2ccc(S(=O)(=O)N(C)c3ccccc3)cc2)sc2c1CCN(C(C)C)C2 | . | 245 | 9 | i
CCN1CCN(C2=C(NS(=O)(=O)c3ccc(Br)cc3)C(=O)c3ccccc3C2=O)CC1 | 7.7* | 420 | 2 | i
N#CC(/C(=N/S(=O)(=O)c1cccs1)c1ccccc1)c1nc2ccccc2[nH]1 (centres undefined) | 0 | 634 | 3 | +
COc1cccc(C(=O)Nc2nnc(SCC(=O)NC3CCCC3)s2)c1 | 0 | 185 | 23 | +
CCOc1ccc(-c2cc(C(=O)Nc3ccc(C)c(NS(C)(=O)=O)c3)[nH]n2)c(C)c1 | 0 | . | . | .
Cc1cc(Cl)ccc1OCc1nnc(-c2ccccc2C)o1 | 0 | . | . | .
COc1cc(C(=O)OCC(=O)Nc2ccc(SC(F)F)cc2)cc(OC)c1OC | 0 | 525 | -14 | +
Nc1c(Cl)cc(C2=NCCn3nc4cc(C(F)(F)F)ccc4c32)cc1Cl | 0 | 168 | 9 | +
CC(C)N(CCNC(=O)c1nn(Cc2ccccc2)c(=O)c2ccccc12)C(C)C | 0 | 0.0* | -11 | i
Cc1ccc(O)c(CNc2cnc3ccccc3c2)c1 | 0 | 179 | 6 | +
c1ccc(-c2nnc(-c3ccccc3)nn2)cc1 | 0 | 204 | -9 | i
O=C1C(=O)N(C/C=C/c2ccccc2)c2ccccc21 | 0 | 174 | -10 | +
Cc1cc(Br)c(NC(=O)c2c(-c3c(Cl)cccc3Cl)noc2C)c(Br)c1 | 0 | 26* | 3 | i
CC1=C(C(=O)N(C(C)C)C(C)C)CC(CC(=O)NC2CCCCC2)C(=O)N1Cc1ccc(C(C)(C)C)cc1 (centres undefined) | 0 | . | . | .
CSc1ccc(C(=O)C2CCCN(C(=O)c3cccnc3SC)C2)cc1 (centres undefined) | 0 | 392 | -10 | +
CCc1nc(Nc2ccncc2)c2oc3ccccc3c2n1 | 0 | 505 | -1 | +
COc1cc2c(C#N)c(N3CCOCC3)nc(N)c2c(N)n1 | 0 | 368 | 7 | i
CC(=O)NCC(=O)NC1CCCc2c1cnn2-c1ccc(C(C)(C)C)cc1 (centres undefined) | 0 | 165 | 6 | i
SMILES | aDG glyco up | T cell modulator | PolyA inhibitor | Rce1 inh
CN(C)S(=O)(=O)c1ccc(NC(=O)/C=C/c2ccccc2Cl)cc1 | 0 | 260 | -15 | +
COc1ccccc1CC(=O)Nc1ccc2c(C)cc(=O)oc2c1 | 0 | 179 | -8 | +
CS/C(=N\S(=O)(=O)c1cccs1)Nc1cccc(Cl)c1C | 0 | 273 | 86* | i
CCC1CCCCN1C(=O)c1cc(COc2ccc3ncccc3c2)on1 (centres undefined) | 7.6* | 248 | -3 | i
O=C1NC2(C=Cc3c(ccc4ccccc34)O2)Oc2ccccc21 (centres undefined) | 0 | 186 | -19 | +
CN(C(=O)COC(=O)c1cn(-c2ccccc2)nc1-c1ccccc1)C1CCS(=O)(=O)C1 (centres undefined) | 0 | 391 | 10 | +
COc1cc2cc(C(=O)O)[nH]c2c(OC)c1OC | 0 | 525 | -12 | +
O=C(Nc1c(-c2ccccc2)[nH][nH]c1=O)c1ccc(Br)cc1 | 0 | . | . | .
O=C1CCCC/C=C\C[C@H](CC(=O)N(CCO)Cc2ccccc2)C(=O)N[C@@H](c2ccccc2)CO1 | 0 | 62* | . | .
O=c1[nH]c(Nc2ccc(F)cc2)cc2ccccc12 | 0 | 217 | 3 | i
COc1ccc(CNC(=O)[C@@H](NC(=O)C2CCN(C(=O)[C@@H](N)Cc3ccccc3)CC2)C(C)C)cc1 | 0 | 312 | 8 | i
COC(=O)Cc1c(C)c2ccc(OCc3nn[nH]n3)c(C)c2oc1=O | 0 | 116 | -8 | +
Cc1ccc(CNC(=O)c2cc(-c3ccccc3)nn2CC2CC(c3cccnc3)=NO2)cc1 (centres undefined) | 0 | 175 | 14 | i
CNc1snc(C)c1C(=O)OCC(=O)Nc1ccc(C)cc1F | 2 | . | . | .
CCCCN(C(=O)CC1OC(=O)c2ccccc21)c1c(N)n(CCCC)c(=O)[nH]c1=O (centres undefined) | 0 | 168 | 0 | i
COc1ccc2c(c1)-c1c(sn(-c3ccc(OC)c(OC)c3)c1=S)C(C)(C)N2 | -1 | 70* | -18 | i
O=C(NCc1cc(Cl)cc(Cl)c1)c1ccc2nc([C@@H]3O[C@H](CO)[C@H](O)[C@H](O)[C@H]3O)[nH]c2c1 | 0 | . | . | .
COc1cc2c(cc1OC)C(C)=NC1(CCCCC1)C2 | 0 | 262 | -9 | +
Cc1cccc(C)c1NC(=O)C(c1ccccc1OC(F)(F)F)N1CCN(C)CC1 (centres undefined) | 0 | . | . | .
CCCN(CC(=O)Nc1ccccc1Br)CC(=O)Nc1ccc(F)c(F)c1F | 0 | 278 | -3 | i
COc1ccc(/C=C\c2cc(OC)c(OC)cc2CC[N+](C)(C)C)cc1OC | 0 | 989 | 12 | +
CC(C)CC(=O)Nc1nc(-c2ccc(S(=O)(=O)N3CCOCC3)cc2)cs1 | 1 | . | 10 | i
Oc1ccc(Br)cc1CNc1cnc2ccccc2c1 | 0 | 295 | -4 | i
CCSc1nc2c(c(=O)[nH]1)C(c1ccccn1)C1=C(CC(C)(C)CC1=O)N2 (centres undefined) | 0 | 388 | 16 | +
NCC12CC3CC(C1)CC(c1ccc(Br)cc1)(C3)C2 | 0 | 236 | 5 | i
SMILES | aDG glyco up | T cell modulator | PolyA inhibitor | Rce1 inh
O=C(O)C(Oc1ccc(Cl)cc1)c1ccc(Cl)cc1 (centres undefined) | 0 | . | . | .
Cn1c(CCNS(=O)(=O)c2ccccc2)nnc1SCc1cccnc1 | 0 | 75 | 13 | +
COc1ccc([C@H]2C[C@H](O)[C@@H](n3cc(C4CC4)nn3)CN2C(=O)C2CCCCC2)cc1 | 0 | . | . | .
COc1ccccc1C(=O)NC(=S)Nc1ccc(S(=O)(=O)N2CCN(C)CC2)cc1 | 0 | 0.0* | -1 | i
CN1CCN(C(=O)c2ccc(-c3cccs3)s2)CC1 | 0 | 365 | 19 | +
COc1ccc(NC(=O)CCOc2ccccc2C)cc1S(=O)(=O)N1CCCCC1 | 1 | 260 | -7 | i
